STAT3 inh-1: STAT3 signaling inhibition; inhibition, % at 5.5 µM; U3A cells, IL-6 STAT3-luciferase reporter, luminescence; host cell line lacks STAT1; 190,000 tested, 0.89% active; AID 862;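 active = inhibition above the mean inhibition across all screened compounds plus 3 SD, cut at about 44% in these data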;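 also: 0% = DMSO only wells and 100% = 100 µM nifuroxazide control wells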
TAG inh: inhibitors of triacylglycerol accumulation. H9c2 cells, Nile Red lipid (TAG) fluorescence; cells loaded with 200 µM oleic acid. inhibition, % at 12.5 µM. 230,000 tested, 0.66% active;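 active = pattern-corrected inhibition of lipid staining of at least 50% with the nuclear-stain viability signal not falling by more than 50%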;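 also: 0% = DMSO wells and 100% = triacsin C control wells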
PPC-1+TRAIL kill: kills PPC-1 cancer cells in the presence of TRAIL; PPC-1 cells + TRAIL, ATPLite viability luminescence; cell killing (% activity), % at 4 µM or 5 µM; 220,000 tested, 0.41% active;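 active = cell killing above 50% in the first pass at 4 µM, then a duplicate retest at 5 µM averaging 50% or more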;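 also: plate controls were cells with TRAIL plus DMSO for no effect and medium-only wells lacking cells for full effect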
Lipid droplet: hepatic lipid droplet formation modulation; AML12 mouse hepatocytes, oleate lipid droplets, BODIPY imaging; inhibition, % at 6.5 µM; 240,000 tested, 0.4% active;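 active = lipid droplet intensity inhibited by at least 50%, with more than 500 cells counted; inconclusive = wells with under 300 cells, treated as cytotoxic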
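Technique: fluorescence imaging, 20x objective, two fields per well / Assay system: AML12 hepatocytes (mouse) / Measure: % inhibition of lipid droplet signal / Doses: 6.5 µM single-point dosing / Incubation: overnight exposure / Reagent: 100 µM oleic acid challenge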
STAT1 inh: reduces IFN-gamma driven STAT1 reporter signal | NIH 3T3 STAT1-luciferase reporter, luminescence | inhibition, % at 5.5 µM | 200,000 tested, 0.35% active | AID 920;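 active = inhibition above a set limit, the mean inhibition across all tested compounds plus 3 SD, cut at about 34% in these data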;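 also: 0% = IFN-gamma with DMSO and 100% = IFN-gamma with 300 µM nifuroxazide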
Platelet DG rel: platelet dense granule release activity; human platelet-rich plasma, SFLLRN dense granule ATP release, luminescence; inhibition, %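 (compounds screened at 7.5 µM in platelet-rich plasma)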; 300,000 tested, 0.22% active; AID 1663;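 active = mean replicate score, as percent of positive control, at or above 50; inconclusive = mean below 50 but at least one replicate at or above 50; inactive = mean and every replicate below 50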
STAT3 inh-2: STAT3 inhibition, confirmation assay | shares compounds with STAT3 inh-1 | U3A cells, IL-6 STAT3 luciferase reporter, luminescence; cell line lacks STAT1 | inhibition, % at 5.7 µM | 1,200 tested, 45% active | AID 1265;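 active = inhibition above the hit cutoff computed for the primary STAT3 screen, cut at about 44% in these data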;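 also: 0% = IL-6 plus DMSO and 100% = IL-6 plus nifuroxazide control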
NFkB inh STAT3ct: inhibits NF-kappaB, counter-screen to STAT3 inhibitors; shares compounds with STAT3 inh-1; HEK293T NF-kB luciferase reporter, TNF-alpha induced; 1,200 tested, 36% active; inhibition, % at 5.7 µM; AID 1308;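 active = inhibition above the mean of solvent-only control wells plus 3 SD, cutoff set per campaign, cut at about 13% in these data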;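 also: 0% = TNF-alpha with DMSO and 100% = TNF-alpha with MG high control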
STAT1 inh 2: counter-screen for STAT3 inhibitors: STAT1 inhibition; shares compounds with STAT3 inh-1; NIH 3T3 STAT1-luciferase reporter, IFN-gamma induced, luminescence; inhibition, % at 5.7 µM; 1,200 tested, 27% active; AID 1317;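 active = inhibition above the mean plus 3 SD of solvent-only control wells, limit set per screening run, cut at about 16% in these data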;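 also: 0% = DMSO with IFN-gamma and 100% = nifuroxazide control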
Numbers without * were called inactive; u = inconclusive; x = not tested or not shown. Only some compounds are listed: those with a hit (about 1.5% of all), similar ones and a draw of the others.

SMILES	STAT3 inh-1	TAG inh	PPC-1+TRAIL kill	Lipid droplet	STAT1 inh	Platelet DG rel	STAT3 inh-2	NFkB inh STAT3ct	STAT1 inh 2
Cc1cc(-c2ccccc2)n2ncc(-c3ccccc3)c2n1	50*	x	55*	-19	-49	1	0	-15	-134
CCOc1ccc2nc3sc(C(=O)N4CCOCC4)c(N)c3cc2c1	56*	10	x	-7	17	2	2	-6	-8
COc1ccc2cc(C(=O)NCc3ccco3)c(=O)oc2c1	14	-10	6	-3	-5	16	x	x	x
CC1(C(=O)Nc2cccc3cccnc23)CCN1C(=O)CC1CC1 (stereo unspecified)	x	-21	x	x	x	x	x	x	x
O=[N+]([O-])c1ccc(N/N=C/c2c[nH]c3ccccc23)cc1	48*	-37	12	x	-9	-3	26	8	-10
O=C(NCc1cccnc1)c1ccc(-c2cc3ccccc3oc2=O)cc1	46*	x	18	2	4	-4	21	-7	-18
Cc1ccc(S(=O)(=O)NCc2ccncc2)cc1C	74*	-10	33	-40	31	-7	76*	26*	17*
Cc1ccc2c(C)nc(Nc3nc(CSc4nc5ccccc5[nH]4)cc(=O)[nH]3)nc2c1	53*	x	24	x	7	-3	45*	1	2
CCNC(=S)NNC(=O)c1cc(-c2ccc(OC)cc2)nc2ccccc12	74*	-7	88*	-3	21	111*	43	28*	14
Cc1nc(-c2coc3cc(O)c(C)cc3c2=O)cs1	53*	-8	12	9	11	34	28	0	-80
COc1ccc(C(=O)c2ccccc2)c2c(O)ccc(C(=O)c3ccccc3)c12	65*	-13	4	1	9	-3	62*	16*	-1
O=C(NCc1cccs1)c1ccc2nc([C@@H]3O[C@H](CO)[C@H](O)[C@H](O)[C@H]3O)[nH]c2c1	x	7	x	x	x	x	x	x	x
CCc1nc2c(OCCOc3ccc(F)cc3)cccn2c1N(C)C(=O)c1ccco1	x	-9	x	x	x	x	x	x	x
C/C(=N\Nc1cc(C)nc(-c2ccccc2O)n1)c1ccccc1	11	20	12	0	-17	8	x	x	x
c1ccc2c(c1)[nH]c1c(N3CCCC3)ncnc12	46*	-10	8	2	17	-16	39	18*	23*
COc1ccc(-c2cn3cc(Cl)ccc3n2)cc1OC	-32	x	7	x	-30	-3	x	x	x
CN(Cc1ccccc1)C(=O)c1ccc(Cc2cn(C)c3ccccc23)nc1	x	-25	x	x	x	x	x	x	x
COc1ccc(NC(=O)CSc2cccc3cccnc23)c(OC)c1	0	x	14	5	-3	-9	x	x	x
c1ccc(OCCCCn2cnc3ccccc32)cc1	44*	-4	-6	5	13	-1	35	-7	-2
O=C(/C=C/c1ccccc1Cl)Nc1ccccc1	x	-4	36	19	x	32	x	x	x
COc1cc(OC)cc(C(=O)Nc2nnc(NC(=S)Nc3ccccc3)s2)c1	61*	x	13	-32	7	-8	59*	-14	-14
CC(C)(C)C1C/C(=C/c2ccccn2)C(=O)/C(=C/c2ccccn2)C1 (stereo unspecified)	48*	84	38	-87	-132	-3	22	52*	-113
COc1ccc(Nc2oc(COc3ccc(Cl)cc3)nc2C#N)cc1	47*	4	9	13	2	-4	31	0	8
COc1ccc(NC(=O)c2sc(=O)n(Cc3ccc(F)c(Cl)c3)c2C)cc1OC	x	6	x	x	x	x	x	x	x
Cc1ccc(C)c(N=Nc2ccc(O)c3ncccc23)c1	46*	108*	6	29	17	2	-23	-22	-41
SMILES	STAT3 inh-1	TAG inh	PPC-1+TRAIL kill	Lipid droplet	STAT1 inh	Platelet DG rel	STAT3 inh-2	NFkB inh STAT3ct	STAT1 inh 2
CCOC(=O)N1CCC(NC(=O)C2CCN(c3nc(-c4ccc(OC)cc4)no3)CC2)CC1	50*	-33	18	x	8	0	38	12	12
COc1cccc(-n2cc(CN(C)Cc3nc(Cc4cccc(F)c4)no3)cn2)c1	2	-4	14	3	3	0	x	x	x
CCNC(=O)C1(C)CCCN(C(=O)c2cc(-c3ccccc3)cs2)C1 (stereo unspecified)	x	-15	x	x	x	x	x	x	x
C/C(N)=C(/C#N)C(=O)CSc1nnc(-c2ccc3c(c2)OCO3)o1	48*	x	27	-14	-37	-9	18	-9	-97
COc1cccc(NC(=O)Nc2cccc(C(=O)O)c2)c1	92*	0	21	0	88*	7	x	x	x
Cc1cc(Nc2cccc([N+](=O)[O-])c2)n2c(nc3ccccc32)c1C#N	80*	x	27	-16	8	-8	73*	46*	55*
CC(C)OC(=O)/C(=C\c1ccc2c(c1)c1ccccc1n2C)NC(=O)c1ccccc1	7	x	13	x	-16	3	x	x	x
CC1CCN(C(=O)c2[nH]cnc2C(=O)Nc2ccc(Cl)cc2)CC1	x	-1	x	x	x	x	x	x	x
Cc1nc(SCC(=O)Nc2c(C)nn(C)c2C)c2cnn(-c3ccccc3)c2n1	44*	-5	-21	x	16	-1	41	12	10
Cc1ccc(-c2cc(C(=O)N3CCOCC3)no2)cc1	x	x	x	-3	x	-11	x	x	x
COc1ccc(CN2CCC3CC2c2cc(-c4cccc(C)c4)ccc23)cc1 (stereo unspecified)	x	-15	x	x	x	x	x	x	x
O=C(CCl)N(CCc1ccccc1)CCc1ccccc1	x	x	x	-4	x	0	x	x	x
CCCC(=O)N1CCN(c2ccc(NC(=O)c3cc4ccccc4o3)cc2Cl)CC1	50*	14	30	-29	12	3	43	3	-2
O=C(CSc1cccc2cccnc12)N/N=C/c1ccc(O)cc1	x	-8	1	-3	x	14	x	x	x
Cc1sc2ncnc(NCCc3ccc(S(N)(=O)=O)cc3)c2c1C	74*	x	32	-24	30	1	80*	29*	30*
c1ccc2c(c1)OCC(CNc1ncnc3sccc13)O2 (stereo unspecified)	84*	x	26	-13	21	24	87*	32*	20*
CC(=O)Nc1cccc(C(=O)NN2C(=O)NC3(CCC(C)CC3)C2=O)c1 (stereo unspecified)	x	7	x	x	x	x	x	x	x
